ChEMBL document CHEMBL1124868, “Synthesis and anti-HIV-1 activity of 2'-"up"-fluoro analogues of active anti-AIDS nucleosides 3'-azido-3'-deoxythymidine (AZT) and 2',3'-dideoxycytidine (DDC)” (J Med Chem, 1990)
Values joined by “and” are separate entries in the source; they are usually repeats but may differ in a detail not shown here. Identical values can stand only once.

How the values were obtained:
MT4 [1] = assay: AntiHIV-1 activity measured in MT-4 cells at 5 to 6 different concentrations, using the P24 antigen enzyme-linked immunosorbent assay (ELISA).; assay type: functional, cell-based; settings: Homo sapiens
Summary of the method: (§1)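 MT4 cells infected with HIV-1 at 200 TCID50 per 10^6 cells, adsorbed 1 h at 37 °C, 5% CO2, washed, resuspended at 10^6 cells/3 mL. Compounds added immediately at five to six concentrations. After 5 days at 37 °C, cell-free supernatant assayed for P24 core antigen by ELISA kit or for RT activity. EC50 from median-effect plot analysis against untreated infected controls.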

HL-60 = assay: Cytotoxicity was tested in HL60 cells by the trypan blue exclusion assay.; assay type: functional, cell-based; settings: Homo sapiens
Summary of the method: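 HL60 cells exposed to at least five compound concentrations plus no-drug control, in duplicate in 96-well plates. Growth inhibition counted by trypan blue exclusion on a hemocytometer. IC50 derived by median-effect plot analysis.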

[2] = Selectivity ratio to IC50 of MT4 cells and EC50, anti-HIV activity of MT-4 cells; assay type: functional
Summary of the method: (§2)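 Selectivity ratio is the cytotoxic IC50 (MT4 or HL60 cells, […]) divided by the anti-HIV-1 EC50 from P24 ELISA or RT assay in infected MT4 cells.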

MT4 [3] = assay: AntiHIV-1 activity measured in MT-4 cells at 5 to 6 different concentrations, using the reverse transcriptase (RT) assay; assay type: functional, cell-based; settings: Homo sapiens; summary of the method: as §1
[4] = Selectivity ratio to IC50 of HL60 cells and EC50, anti-HIV activity of MT-4 cells; assay type: functional, HL-60; summary of the method: as §2
MT4 [5] = assay: Cytotoxicity was tested in MT-4 cells by the XTT-microculture tetrazolium assay.; assay type: functional, cell-based; settings: Homo sapiens
Summary of the method: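 MT4 cells exposed in duplicate in 96-well plates to at least five concentrations for 4 days. PMS-XTT (0.075 mM PMS with 1 mg/mL XTT in serum-free medium) added, then 6 h at 37 °C before reading. IC50 derived by median-effect plot analysis.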

Compound	EC50 (MT4 [1]) [µM]	IC50 (HL-60) [µM]	Selectivity ratio [2]	EC50 (MT4 [3]) [µM]	Selectivity ratio [4]	IC50 (MT4 [5]) [µM]
Cc1cn([C@@H]2O[C@H](CO)[C@@H](N=[N+]=[N-])[C@H]2F)c(=O)[nH]c1=O	168	440	1.26 and 2.06	103	2.62 and 4.27	–
Nc1ccn([C@@H]2O[C@H](CO)C[C@@H]2F)c(=O)n1	2.66	707	328 and 343	2.54	266 and 278	1480
Nc1ccn([C@H]2CC[C@@H](CO)O2)c(=O)n1 [ZALCITABINE]	0.236	100	1326 and 1304	0.24	424 and 417	–
Cc1cn([C@H]2C[C@H](N=[N+]=[N-])[C@@H](CO)O2)c(=O)[nH]c1=O [ZIDOVUDINE]	0.006	96	8833 and 11778	0.0045	16000 and 21333	–
